This note sets out measurements from PMC7302971 (Bioorganic chemistry, 2020).

One may read the IC50 as the point on the concentration scale where inhibition reaches its midpoint.

Where two headings read alike, the source gives them in different places.

One experiment addresses HDAC4 (Homo sapiens, UniProt P56524). Put plainly: HDAC enzyme activity assay. In kind it is biochemical. To be noted: for remaining activity at 50 µM: read-out: Residual HDAC4 activity at 50 μM. The method in brief: (§1)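 HDAC4 and HDAC8 were in-house recombinant enzymes. Each was preincubated with inhibitor, either a single 50 μM screen or serial dilutions, for 60 min at 30 °C in Tris-HCl pH 8.0/KCl/Pluronic buffer. Substrate was 20 μM Boc-Lys(trifluoroacetyl)-AMC for 60 min at 30 °C, stopped with 1.7 μM SATFMK, and developed with trypsin. AMC fluorescence was read at 350/450 nm and reported as residual activity or as IC50 from a four-parameter logistic fit.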

Another experiment addresses T1, HDAC8 (Homo sapiens, UniProt Q9BY41).
T1 sequence (Q9BY41 1-377): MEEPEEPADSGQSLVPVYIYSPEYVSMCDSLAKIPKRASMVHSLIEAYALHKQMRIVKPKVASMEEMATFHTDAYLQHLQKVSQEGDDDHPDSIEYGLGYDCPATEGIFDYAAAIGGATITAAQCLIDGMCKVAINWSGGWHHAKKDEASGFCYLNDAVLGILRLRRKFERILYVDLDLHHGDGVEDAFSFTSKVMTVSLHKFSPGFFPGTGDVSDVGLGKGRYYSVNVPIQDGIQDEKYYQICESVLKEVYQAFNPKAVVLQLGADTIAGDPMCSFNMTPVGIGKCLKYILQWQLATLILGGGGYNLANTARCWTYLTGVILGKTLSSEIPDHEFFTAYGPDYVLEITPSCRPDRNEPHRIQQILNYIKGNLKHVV
As to the kind of experiment: HDAC enzyme activity assay. To be noted: for remaining activity at 50 µM: read-out: Residual HDAC8 activity at 50 μM. Type of experiment: biochemical. The method in brief:
as §1

Sequence of HDAC4 (P56524 648-1057 limits assumed): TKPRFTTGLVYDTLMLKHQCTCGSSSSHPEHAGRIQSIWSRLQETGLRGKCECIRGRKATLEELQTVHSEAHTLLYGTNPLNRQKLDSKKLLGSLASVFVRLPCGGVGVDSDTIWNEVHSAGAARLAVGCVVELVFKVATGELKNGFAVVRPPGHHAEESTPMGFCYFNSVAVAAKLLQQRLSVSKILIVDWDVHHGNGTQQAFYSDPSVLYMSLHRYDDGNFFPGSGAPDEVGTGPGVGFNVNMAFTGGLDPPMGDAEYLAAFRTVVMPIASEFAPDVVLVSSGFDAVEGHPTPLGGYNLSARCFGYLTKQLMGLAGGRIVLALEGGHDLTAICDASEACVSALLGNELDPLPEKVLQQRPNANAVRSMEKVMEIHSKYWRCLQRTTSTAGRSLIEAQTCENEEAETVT

For the compound `O=C(CN1C(=O)SC(=Cc2ccccn2)C1=O)Nc1cccc(F)c1` [Compound P3, 2-(2,4-dioxo-5-(pyridin-2-ylmethylene)thiazolidin-3-yl)-N-(3-fluorophenyl)acetamide], the IC50 against HDAC4 and against HDAC8 was more than 50 µM throughout. The values for the remaining activity at 50 µM on HDAC4 and on HDAC8 were 100% and 53%, respectively.
With `Cc1cnc(NC(=O)CN2C(=O)SC(=Cc3ccccn3)C2=O)s1` [Compound P21, 2-(2,4-dioxo-5-(pyridin-2-ylmethylene)thiazolidin-3-yl)-N-(5-methylthiazol-2-yl)acetamide], the half-maximal inhibitory concentration (IC50) at HDAC4 and on HDAC8 was more than 50 µM throughout. The remaining activity at 50 µM on HDAC4 is 100%; on HDAC8 it was 54%.
`O=C(CN1C(=O)SC(=Cc2ccccn2)C1=O)Nc1nccs1` [Compound P20, 2-(2,4-dioxo-5-(pyridin-2-ylmethylene)thiazolidin-3-yl)-N-(thiazol-2-yl)acetamide]: the IC50 on HDAC4 and at HDAC8 was more than 50 µM throughout. The remaining activity at 50 µM on HDAC4 worked out at 100%; on HDAC8 it was 92%.
As for `O=C(CN1C(=O)SC(=Cc2ccccn2)C1=O)Nc1c(F)cc(Br)cc1F` [Compound P15, N-(4-bromo-2,6-difluorophenyl)-2-(2,4-dioxo-5-(pyridin-2-ylmethylene)thiazolidin-3-yl)acetamide], the IC50 on HDAC4 and against HDAC8 was more than 50 µM in each case. Besides, the figures for the remaining activity at 50 µM on HDAC4 and at HDAC8 were 100% and 94%, respectively.
On to `O=C(CN1C(=O)SC(=Cc2ccccn2)C1=O)Nc1ccccc1` [Compound P1, 2-(2,4-dioxo-5-(pyridin-2-ylmethylene)thiazolidin-3-yl)-N-phenylacetamide], for which, on HDAC4, the IC50 is more than 50 µM and the remaining activity at 50 µM is 100%. In addition, at HDAC8, the half-maximal inhibitory concentration (IC50) is more than 50 µM and the remaining activity at 50 µM was 89%.
Consider `Cc1ccc(NC(=O)CN2C(=O)SC(=Cc3ccccn3)C2=O)cc1Cl` [Compound P17, N-(3-chloro-4-methylphenyl)-2-(2,4-dioxo-5-(pyridin-2-ylmethylene)thiazolidin-3-yl)acetamide], for which the 50% inhibitory concentration (IC50) at HDAC4 and at HDAC8 was more than 50 µM in each case. The figures for the remaining activity at 50 µM on HDAC4 and at HDAC8 were 100% and 88%, respectively.
In the case of `O=C(CN1C(=O)SC(=Cc2ccccn2)C1=O)Nc1ccc(Cl)cc1C(F)(F)F` [Compound P7, N-(4-chloro-2-(trifluoromethyl)phenyl)-2-(2,4-dioxo-5-(pyridin-2-ylmethylene)thiazolidin-3-yl)acetamide], at HDAC4, the IC50 was more than 50 µM and the remaining activity at 50 µM came out at 100%. On HDAC8, the 50% inhibitory concentration (IC50) was more than 50 µM and the remaining activity at 50 µM is 61%.
`O=C(CN1C(=O)SC(=Cc2ccccn2)C1=O)Nc1ccccc1Oc1ccccc1` [Compound P13, 2-(2,4-dioxo-5-(pyridin-2-ylmethylene)thiazolidin-3-yl)-N-(2-phenoxyphenyl)acetamide]: on HDAC4, the 50% inhibitory concentration (IC50) was more than 50 µM and the remaining activity at 50 µM came out at 100%. Moreover, at HDAC8, the IC50 was more than 50 µM and the remaining activity at 50 µM was found to be 91%.
Regarding `O=C(CN1C(=O)SC(=Cc2ccccn2)C1=O)Nc1ccc(Br)cc1F` [Compound P4, N-(4-bromo-2-fluorophenyl)-2-(2,4-dioxo-5-(pyridin-2-ylmethylene)thiazolidin-3-yl)acetamide], the concentration for half-maximal inhibition (IC50) against HDAC4 and against HDAC8 was more than 50 µM in each case. Besides, the remaining activity at 50 µM stood at 100% on HDAC4 and 85% at HDAC8.
Take `O=C(CN1C(=O)SC(=Cc2ccccn2)C1=O)Nc1cccc(C(F)(F)F)c1` [Compound P6, 2-(2,4-dioxo-5-(pyridin-2-ylmethylene)thiazolidin-3-yl)-N-(3-(trifluoromethyl)phenyl)acetamide]: the IC50 against HDAC4 and at HDAC8 was more than 50 µM each time. Also, the remaining activity at 50 µM stood at 100% at HDAC4 and 82% on HDAC8.
With `O=C(CN1C(=O)SC(=Cc2ccccn2)C1=O)Nc1ccccn1` [Compound P23, 2-(2,4-dioxo-5-(pyridin-2-ylmethylene)thiazolidin-3-yl)-N-(pyridin-2-yl)acetamide], at HDAC4, the IC50 is more than 50 µM and the remaining activity at 50 µM came out at 85%. In addition, on HDAC8, the IC50 is more than 50 µM and the remaining activity at 50 µM was 54%.
As for “2-(2,4-dioxo-5-(pyridin-2-ylmethylene)thiazolidin-3-yl)-N-(4-methylisoxazol-3-yl)acetamide [Compound P18]”, the “Residual HDAC4 activity at 50 μM” value on HDAC4 (50 μM) amounted to 100%. Further, the IC50 on HDAC4 (read-out: HDAC4 IC50, triplicates, N=3) is more than 50 µM; at HDAC8 (read-out: HDAC8 IC50, triplicates, N=3) it was more than 50 µM. The “Residual HDAC8 activity at 50 μM” value on HDAC8 (50 μM) worked out at 99%.
For the compound `O=C(CN1C(=O)SC(=Cc2ccccn2)C1=O)Nc1ccc(F)cc1` [Compound P11, 2-(2,4-dioxo-5-(pyridin-2-ylmethylene)thiazolidin-3-yl)-N-(4-fluorophenyl)acetamide], the half-maximal inhibitory concentration (IC50) against HDAC4 and against HDAC8 was more than 50 µM each time. The remaining activity at 50 µM at HDAC4 came out at 100%.
Consider `COc1cccc(NC(=O)CN2C(=O)SC(=Cc3ccccn3)C2=O)c1` [Compound P24, 2-(2,4-dioxo-5-(pyridin-2-ylmethylene)thiazolidin-3-yl)-N-(3-methoxyphenyl)acetamide], for which, at HDAC4, the half-inhibitory concentration (IC50) was more than 50 µM and the remaining activity at 50 µM amounted to 100%. On HDAC8, the IC50 was more than 50 µM and the remaining activity at 50 µM came to 68%.
Consider `COc1ccc(NC(=O)CN2C(=O)SC(=Cc3ccccn3)C2=O)cc1` [Compound P14, 2-(2,4-dioxo-5-(pyridin-2-ylmethylene)thiazolidin-3-yl)-N-(4-methoxyphenyl)acetamide], for which, on HDAC4, the IC50 is more than 50 µM and the remaining activity at 50 µM is 100%. Further, on HDAC8, the half-maximal inhibitory concentration (IC50) is more than 50 µM and the remaining activity at 50 µM was determined as 67%.
`O=C(CN1C(=O)SC(=Cc2ccccn2)C1=O)Nc1ccc(Br)cc1` [Compound P22, N-(4-bromophenyl)-2-(2,4-dioxo-5-(pyridin-2-ylmethylene)thiazolidin-3-yl)acetamide]: on HDAC4, the IC50 is more than 50 µM and the remaining activity at 50 µM was 100%. On HDAC8, the IC50 is more than 50 µM and the remaining activity at 50 µM worked out at 64%.
Consider `O=C(CN1C(=O)SC(=Cc2ccccn2)C1=O)Nc1ccc([N+](=O)[O-])cc1` [Compound P16, 2-(2,4-dioxo-5-(pyridin-2-ylmethylene)thiazolidin-3-yl)-N-(4-nitrophenyl)acetamide], for which, on HDAC4, the concentration for half-maximal inhibition (IC50) is more than 50 µM and the remaining activity at 50 µM is 100%. This compound also gave a half-maximal inhibitory concentration (IC50) on HDAC8 of more than 50 µM.
`O=C(CN1C(=O)SC(=Cc2ccccn2)C1=O)Nc1ccccc1F` [Compound P2, 2-(2,4-dioxo-5-(pyridin-2-ylmethylene)thiazolidin-3-yl)-N-(2-fluorophenyl)acetamide]: at HDAC4, the IC50 is more than 50 µM and the remaining activity at 50 µM amounted to 100%. In addition, on HDAC8, the concentration for half-maximal inhibition (IC50) is more than 50 µM and the remaining activity at 50 µM came to 92%.
